# T cruzi repl = blocks replication of Trypanosoma cruzi; inhibition, % (test concentration not listed); 300,000 compounds, 1.4% hits; AID 1885; T. cruzi beta-gal in NIH3T3, luminescence, 90 h;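 active means mean inhibition across valid replicates above about 55%, limit read from the data; inconclusive means mean below that limit but half or more replicates reach it; inactive means mean below it, under half of replicates reach it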;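 further: signal also drops with host cell toxicity which is not excluded here; 0% = plate median of DMSO wells and 100% = zero luminescence signal; higher percent means less beta-gal luminescence so fewer parasites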
#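 System: NIH/3T3 fibroblasts plus reporter T. cruzi. Medium: DMEM plus 2% FBS. Probe or stimulus: 5000 reporter trypomastigotes per well. Compound: single 50 nL compound addition per well in DMSO. Incubation: co-culture of at least 90 h after 3 h attachment. Detection: GalScreen β-gal luminescence, detergent lysis, 60 min. Evaluation: parasite load inhibition, %.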
# MEKK3 PB1 HTS = modulators (inhibitors or enhancers) of MEK5 binding to human MEKK3 PB1 domain | 290,000 compounds, 1.4% hits | binding response (% of control), % at 10 µM | AID 1529 | Q99759 | bead-based flow cytometry, Alexa488-MEK5 binding to MEKK3; actives lie on both sides; 0 = blocked by unlabeled MEK5, 100 = vehicle;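 active means binding response more than 3 SD above or below the average of its plate-row segment, actives on both sides; inconclusive means wells at one plate position flagged as instrument error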;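 further: Alexa488 bead fluorescence after subtracting the streptavidin-only scavenger bead signal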
# Target sequence (Q99759 whole entry, looked up, the tested form may be a part): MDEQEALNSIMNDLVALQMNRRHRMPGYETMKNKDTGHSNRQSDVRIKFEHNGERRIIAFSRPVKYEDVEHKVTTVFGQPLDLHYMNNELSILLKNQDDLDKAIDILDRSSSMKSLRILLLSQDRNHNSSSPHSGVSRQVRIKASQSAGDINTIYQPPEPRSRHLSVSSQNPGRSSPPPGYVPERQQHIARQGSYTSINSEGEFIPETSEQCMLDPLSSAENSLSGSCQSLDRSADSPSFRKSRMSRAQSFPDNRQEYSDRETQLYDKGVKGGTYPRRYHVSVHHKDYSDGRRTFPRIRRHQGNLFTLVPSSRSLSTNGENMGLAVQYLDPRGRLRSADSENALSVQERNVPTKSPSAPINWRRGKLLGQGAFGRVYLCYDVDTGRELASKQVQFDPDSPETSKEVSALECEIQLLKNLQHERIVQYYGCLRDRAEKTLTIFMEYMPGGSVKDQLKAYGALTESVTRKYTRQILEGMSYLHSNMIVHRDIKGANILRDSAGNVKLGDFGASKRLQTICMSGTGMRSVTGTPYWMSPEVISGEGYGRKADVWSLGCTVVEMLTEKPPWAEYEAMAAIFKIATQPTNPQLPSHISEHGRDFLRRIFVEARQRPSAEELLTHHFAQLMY
# HCV NS3 hel inh = inhibitors of Hepatitis C virus NS3 helicase. NS3 helicase DNA unwinding, Cy5 molecular beacon fluorescence. inhibition, % at 10.9 µM. 290,000 compounds, 0.56% hits. AID 1800;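 active means inhibition above the mean of all tested compounds plus 3 SD, set per campaign, cut at about 35% in these data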;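 further: 0% = DMSO wells and 100% = thioflavine S control wells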
#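 System: Hepatitis C virus NS3 helicase domain fragment enzyme | Reagent: Annealed dual-labelled DNA beacon duplex, ATP-started | Compound dosing: 10.9 µM single point, 0.8% DMSO | Incubation: 1 h reaction at 25 °C, ATP-initiated | Technique: Cy5 fluorescence | Evaluation: Percent inhibition from t60/t0 fluorescence ratio | Benchmarks: Low DMSO, high thioflavine S at 110 µM | Replication: Singlicate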
# DNA FID counter = displaces DNA intercalator in HCV helicase counter-screen; DNA fluorescent intercalator displacement, fluorescence; inhibition, % at 7.9 µM; 290,000 compounds, 0.17% hits; AID 1845; in the data active means inhibition above about 37%;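 further: 0% = vehicle and 100% = reference compound; higher means more ethidium bromide displaced from hairpin DNA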
# MEKK2 WT-MEK5 = raises or lowers MEK5 binding to wildtype human MEKK2 PB1 domain; Q9Y2U5; bead flow cytometry, Alexa488-MEK5 binding to MEKK2 WT; actives lie on both sides; binding response (% of control), % at 10 µM; 290,000 compounds, 1.1% hits; in the data active means binding response below about 67% or above about 130%; inconclusive means no clear call, values can overlap the other calls; inactive means in between
# MEKK2mut PB1 HTS = signal of MEK5 binding to mutant human MEKK2 PB1 domain | bead flow cytometry, Alexa488-MEK5 binding to MEKK2 mutant | percent response, % at 10 µM | 290,000 compounds, 0.35% hits; in the data active means percent response above about 24%, passing the limit was not always enough
# The depositor's hits bear a star; ? = inconclusive; / = no result shown; ! = a repeat was not active. Rows were chosen to be rich in hits. Some 4.1% of all compounds tested hit in one or more screens of this group.
SMILES,T cruzi repl,MEKK3 PB1 HTS,HCV NS3 hel inh,DNA FID counter,MEKK2 WT-MEK5,MEKK2mut PB1 HTS
Cc1c(-c2ccccc2)[n+](=O)c(-c2ccc(Br)cc2)c(C)n1[O-],-1,91,-3,-4,90,-5
CC(C)Cn1c(=O)c2ccccc2n2c(CCC(=O)NCC3CCCO3)nnc12 (configuration not stated),1,99,6,-29,98,1
CC1CCN(S(=O)(=O)c2ccc3c(c2)c(=O)c(C(=O)NCc2ccco2)cn3C)CC1,-6,93,4,8,91,-3
O=C(Nc1nccs1)c1sc2cc(Cl)ccc2c1Cl,59*,104,3,-3,100,-2
COCCn1c(SCC(=O)NC(=O)NCc2ccccc2)nc2ccccc21,55*,98,-2,-26,100,-2
CN(C)c1ccc(/C=C/c2ccc3ccccc3[n+]2C)cc1,60*,97,-3,42*,2.0*,27
CCN(CC)c1nc2ccccc2n2cnnc12,6,98,-1,-1,99,0
N=c1c2c(n(Cc3ccc(Cl)c(Cl)c3)c3c1CCC3)CCCC2,70*,109,-52,13,121,11
COc1ccc(C(C(=O)NCc2ccc(F)cc2)N(C(=O)c2csnn2)C2CC2)cc1 (configuration not stated),8,101,-8,-26,103,4
Cc1c(N=c2c(=O)c3ccccc3c2=O)c(=O)n(-c2ccccc2)n1C,-3,99,/,/,96,1
O=C(c1cc(-c2ccncc2)nc2ccc(Cl)cc12)N1CCN(Cc2ccc3c(c2)OCO3)CC1,72*,94,4,-5,94,-2
Cc1cc(NC(=O)c2ccccc2O)nc(C)n1,-7,104,4,1,105,2
CC(C)COCc1ccc(O)c2ncccc12,52,98,0,-1,97,-1
CC(C)NC(=S)N=Nc1c(O)[nH]c2ccc(C(C)C)cc12,59*,103,0,-4,107,8
CCN(C(=O)c1ccc(S(=O)(=O)N(C)C)cc1)C(C)C(=O)Nc1ccc(C)cc1 (configuration not stated),4,98,13,-27,98,2
COc1cccc(N2CCN(c3ncnc4c3[nH]c3ccc(F)cc34)CC2C)c1 (configuration not stated),?,109,-30,-8,164*,21
CC1CCN(CCc2nc3cc(NC(=O)COc4ccc(Cl)cc4)ccc3n2C)CC1,30,102,-32,20,119,13
CCC[n+]1c2ccccc2cc2ccccc21,61*,107,19,38*,108,9
COc1ccccc1N1CCN(Cc2cc(Br)c(O)c3ncccc23)CC1,59*,109,19,-9,112,10
O=C(c1ccco1)N(CCCN1CCOCC1)c1nc(-c2ccc(F)cc2)cs1,69*,105,-35,-1,114,7
CC(=O)c1ccc(S(=O)(=O)N(CCCO)Cc2cc3cc4c(cc3[nH]c2=O)OCCO4)cc1,-5,100,-2,-9,104,3
O=C(NCCN1C(=O)S/C(=C\c2cccc(Cl)c2Cl)C1=O)C1=COCCO1,-1,96,0,-22,93,-9
CCCn1c(=O)c(C(=O)NNC(=O)c2ccccc2Cl)c(O)c2ccccc21,2,100,-15,-31,99,3
COc1cc(NC(=S)NCCC(c2ccccc2)c2ccccc2)cc(OC)c1,62*,105,-35,-10,115,2
COc1ccc(CCNC(=O)c2cc3c(=O)n4ccccc4nc3n(C3CCCCC3)c2=N)cc1,60*,99,-25,30,109,3
SMILES,T cruzi repl,MEKK3 PB1 HTS,HCV NS3 hel inh,DNA FID counter,MEKK2 WT-MEK5,MEKK2mut PB1 HTS
COc1ccc2nc(N=Nc3ccc(N(C)C)cc3)sc2c1,/,/,-3,5,/,/
C=C[C@]1(C)C[C@@H](OC(=O)CSCCN(CC)CC)[C@]2(C)C(C)CC[C@]3(CCC(=O)[C@H]32)[C@@H](C)[C@@H]1O (some centres not stated),59*!,/,/,/,/,/
Cc1cc(C(=O)CN2CCC(C)CC2)c(C)n1-c1ccccc1F,57*,97,3,2,102,8
Cc1ccc(S(=O)(=O)N2CCCC2CNC(=O)C(=O)Nc2ccc(F)cc2)cc1 (configuration not stated),-1,/,/,/,/,/
O=C(N/N=C/c1ccc([N+](=O)[O-])s1)C(O)c1ccccc1 (configuration not stated),77*,103,7,0,99,-1
O=C(c1cc([N+](=O)[O-])cc([N+](=O)[O-])c1)N1CCCc2ccccc21,73*,100,-7,5,88,-6
COc1ccc(N2CCN(C(=O)CSc3ncnc4scc(-c5ccc(C)cc5)c34)CC2)cc1,76*,97,-4,-2,92,-4
CCCCc1ccc(NC(=S)NCc2cccs2)cc1,69*,103,-10,-14,101,3
COc1cc2c3nc4n(c(=O)c3n(CC(=O)NCC3CCCO3)c2cc1OC)CCS4 (configuration not stated),-24,102,-9,-12,102,-2
COc1ccc(S(=O)(=O)N(C)CC(=O)Nc2ccccc2SC)cc1,-4,97,-17,-8,101,-2
O=C(N/N=C\c1cc(Br)cs1)C1COc2ccccc2O1 (configuration not stated),-8,106,-4,-6,109,6
CN(C)c1ccc(CNCCC2CCOC(C)(C)C2)cc1 (configuration not stated),58*,106,-7,1,101,2
COC(=O)C1=C(C)NC(=O)NC1c1ccc([N+](=O)[O-])o1 (configuration not stated),33,98,-8,-11,98,0
COc1ccccc1C(=O)NC(C)c1ccc(-n2ccnc2)cc1 (configuration not stated),0,102,9,-11,99,2
C[C@@H]1CN(C(=O)c2cc(COc3cccc(C(F)(F)F)c3)on2)C[C@H](C)O1,-7,90,0,-33,98,-11
Cc1ccccc1Nc1c(-c2ccncc2)nc2ccc(Br)cn12,59*,94,-10,-26,92,-2
CN(CC(=O)Nc1ccc(F)cc1)C(=O)COC(=O)CNC(=O)c1sc2ccccc2c1Cl,-3,/,/,/,/,/
Oc1ccc2cccnc2c1,/,99,3,-1,97,4
CCCCCCc1c(C)c2ccc(OCC(=O)N[C@@H](Cc3ccccc3)C(=O)O)cc2oc1=O,12,104,-45,-6,100,2

# Compound activity (PubChem)
